Results on two compounds are retold here after paper PMC3889630 (European Journal of Clinical Pharmacology, 2013).

Structures are written as SMILES. Entries after “also recorded” stand apart in the source; their conditions may differ. Read-outs that look alike come from different tables or passages of the source. Where only a bound is given, the exact number is not on record here.

Series [1] is classed as in vivo, human. Summed up:
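Severe renal impairment group (CLcr <30 mL/min) and matched healthy group (>90 mL/min), n=8 each, took one fasted morning 50 mg tablet. Total DTG and DTG-glucuronide measured by validated LC-MS/MS after acetonitrile extraction. Non-compartmental parameters log-transformed and compared by ANCOVA (gender fixed; age, BMI covariates) as geometric LS mean ratio impaired/healthy with 90 % CI.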

Series [2] is classed as in vitro ADME, human.
Series [3] can be described thus: Safety and tolerability after single 50 mg DTG dose. It counts as in vivo, human. Conditions: both groups. Summed up: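 Open-label single-dose study in HIV-seronegative adults aged 18–70 y: 8 with severe renal impairment (24-h urine CLcr <30 mL/min) and 8 healthy (CLcr >90 mL/min), matched for gender, age (±5 y) and BMI (±25 %). Each took one 50 mg tablet in the morning, fasted, and stayed housed until the last PK sample. Clinical and laboratory safety checks throughout, plus follow-up 7–10 days post-dose.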

For series [4] the following is noted: cited from earlier work.
For series [5] the following is noted: cited from earlier work. The source holds these as a separate data set.
The conditions of series [6]: co-administration with darunavir/ritonavir, Phase 1 study; cited from earlier work.
The conditions of series [7]: treatment-naïve subjects, SPRING-1; cited from earlier work.
Another series has as its system HIV. Conditions: stated in discussion, no reference given; cited from earlier work.

Broadly, the Cmax is the peak of the concentration-time curve. Take `C[C@@H]1CCO[C@H]2Cn3cc(C(=O)NCc4ccc(F)cc4F)c(=O)c(O)c3C(=O)N12` [DTG, Dolutegravir]: in series [1] (50 mg single oral dose), the “mean elimination half-life shorter in renal impairment compared to controls” value was 18%. Moreover, the “correlation between creatinine clearance and DTG PK parameters” value in series [1] (Pearson, p > 0.1) is “No significant correlation”. In series [1] (human, plasma, oral, 50 mg, Cmax, range of values, DTG, healthy subjects), this compound returned a Cmax of 0.82 to 3.2 µg/mL. The “GLS mean unbound plasma DTG concentration lower in renal impaired subjects” value in series [2] (3-hour time point) is 14%. Moreover, the “GLS mean unbound plasma DTG concentration lower in renal impaired subjects” value in series [2] (24-hour time point) is reported as 49%. Also, in series [2] (severe renal impairment vs healthy), the “effect of renal impairment on DTG fraction unbound in plasma” value is “did not affect; also recorded: similar”. For the same compound, in series [3], the “deaths or serious adverse events” value is listed as “No deaths or serious adverse events”, the “intensity of adverse events” value was “mild (Grade 1)” and the tolerability result is recorded as “well tolerated”. The “share of DTG among drug-related components circulating in plasma” value in series [4] was above 97%. The “renal elimination of unchanged drug” value in series [4] (human) was < 1 % of the dose. For the same compound, in series [5], the “bound to plasma proteins” value is “greater than 99%”. For the same compound, the “reduction of DTG trough concentration by DRV/r” value in series [6] is 38%. In addition, the “reduction in DTG exposure between the 50 mg and 10 mg once-daily doses” value in series [7] is listed as 75%.

On to `C[C@@H]1CCO[C@H]2Cn3cc(C(=O)NCc4ccc(F)cc4F)c(=O)c(O[C@@H]4O[C@H](C(=O)O)[C@@H](O)[C@H](O)[C@H]4O)c3C(=O)N12` [DTG-Gluc, DTG-glucuronide], for which the “t1/2 ratio of DTG-Gluc to DTG” value in series [1] (both groups of subjects) is on record as around 1. Moreover, the “glucuronide exposure relative to parent DTG based on molar ratios” value in series [1] (renally-impaired population) is reported as below 10%. Besides, the antiviral activity entry with HIV is given as “no antiviral activity”.
